≈ marks a conversion by molar mass, not a printed value. Like-named read-outs stand apart in the source and are kept apart here.
Experiments:
[1] = Plasma and urine pharmacokinetics, part I SAD study; assay type: in vivo, human; conditions: for CL/F / Fe0‐72h (fraction excreted in urine): geometric mean (geometric CV%)
Outline: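 Healthy adults randomized 6:2 to oral test compound or placebo (n = 8/cohort), fasted ≥10 h, no food ≥4 h postdose. Solution given as 150 mL in diluted Ora-Sweet plus 90 mL water rinse. Plasma sampled predose to 72 h. UHPLC-MS/MS with deuterated internal standard; plasma 2.5–1000 μg/L (LLOQ 2.5), urine 2–800 μg/L (LLOQ 2.0). Noncompartmental analysis; power-model ln-regression of Cmax/AUC on dose, slope with 90% CI.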

[2] = assay type: in vivo, human; conditions: for CL/F / Fe0‐12h (fraction excreted in urine) / Accumulation ratio (based on AUCτ): geometric mean (geometric CV%); for Tmax: human, plasma, oral, range
Solubility in water = assay type: physicochemical
[3] = Metabolite profile in liver microsomes; assay type: in vitro ADME
[4] = MAD day 1, single 100 mg tablet
[5] = MAD day 1, single 200 mg tablet
[6] = MAD day 14, 50 mg tablet b.i.d.
[7] = MAD day 14, 100 mg tablet b.i.d.
[8] = MAD day 14, 200 mg tablet b.i.d.

**Q.** Which CL/F ([1]; SAD single 100 mg capsule) does the source give for `O[C@H]1CCCN[C@@H]1CCCn1cnc2c(Cl)c(Cl)ccc21` [Bersiporocin] here?
**A.** The CL/F was 156.48 (58.10) L/h.

**Q.** And the “Fe0‐72h (fraction excreted in urine)” value ([1]; SAD single 100 mg capsule)?
**A.** Its value is 10.01 (45.08) %.

**Q.** What about the CL/F ([1]; SAD single 100 mg solution) of the same compound?
**A.** The CL/F was 340.72 (48.72) L/h.

**Q.** And the “Fe0‐72h (fraction excreted in urine)” value ([1]; SAD single 100 mg solution)?
**A.** Its value is 7.59 (32.47) %.

**Q.** And the CL/F ([1]; SAD single 300 mg capsule)?
**A.** Its CL/F is 196.59 (47.06) L/h.

**Q.** What about the “Fe0‐72h (fraction excreted in urine)” value ([1]; SAD single 300 mg capsule) of the same compound?
**A.** Its value is 7.42 (43.31) %.

**Q.** What about the CL/F ([1]; SAD single 500 mg tablet) of the same compound?
**A.** Its CL/F is 213.75 (53.27) L/h.

**Q.** And the “Fe0‐72h (fraction excreted in urine)” value ([1]; SAD single 500 mg tablet)?
**A.** The value was 42.18 (180.78) %.

**Q.** And the CL/F ([1]; SAD single 600 mg capsule)?
**A.** Its CL/F is 312.07 (222.08) L/h.

**Q.** And the “Fe0‐72h (fraction excreted in urine)” value ([1]; SAD single 600 mg capsule)?
**A.** Its value is 3.09 (341.55) %.

**Q.** What about the half-life ([1]; human, plasma, oral, t 1/2, range, SAD, enteric coated capsule) of the same compound?
**A.** Its half-life is 6.91 to 9.9 h.

**Q.** What about the “dose dependence of plasma concentration” value ([1]; single dose of enteric coated capsule) of the same compound?
**A.** Its value is “dose‐proportional manner”.

**Q.** And the “role of renal elimination” value ([1]; urine PK data from SAD or MAD)?
**A.** The value was “renal elimination was not the major clearance pathway”.

**Q.** What about the “dose adjusted plasma exposure, CYP2D6 poor metabolizer compared to the median value in other phenotypes” value ([2]; MAD) of the same compound?
**A.** Its value is “six‐ to nine‐fold higher”.

**Q.** What about the CL/F ([2]; MAD day 1, single 25 mg tablet) of the same compound?
**A.** The CL/F was 175.57 (70.55) L/h.

**Q.** What about the “Fe0‐12h (fraction excreted in urine)” value ([2]; MAD day 1, single 25 mg tablet) of the same compound?
**A.** Its value is 6.23 (44.75) %.

**Q.** What about the CL/F ([2]; MAD day 1, single 50 mg tablet) of the same compound?
**A.** Its CL/F is 292.89 (26.44) L/h.

**Q.** And the “Fe0‐12h (fraction excreted in urine)” value ([2]; MAD day 1, single 50 mg tablet)?
**A.** The value was 6.09 (95.30) %.

**Q.** What about the CL/F [2, 4] of the same compound?
**A.** The CL/F was 261.98 (49.54) L/h.

**Q.** What about the “Fe0‐12h (fraction excreted in urine)” value [2, 4] of the same compound?
**A.** The value was 8.20 (27.21) %.

**Q.** What about the CL/F [2, 5] of the same compound?
**A.** Its CL/F is 266.78 (18.62) L/h.

**Q.** And the “Fe0‐12h (fraction excreted in urine)” value [2, 5]?
**A.** The value was 8.44 (50.39) %.

**Q.** And the “Accumulation ratio (based on AUCτ)” value ([2]; MAD day 14, 25 mg tablet b.i.d.)?
**A.** Its value is 1.94 (26.34).

**Q.** And the “Accumulation ratio (based on AUCτ)” value [2, 6]?
**A.** The value was 2.33 (31.42).

**Q.** And the “Fe0‐12h (fraction excreted in urine)” value [2, 6]?
**A.** Its value is 6.09 (95.30) %.

**Q.** What about the “Accumulation ratio (based on AUCτ)” value [2, 7] of the same compound?
**A.** The value was 1.88 (35.07).

**Q.** What about the “Fe0‐12h (fraction excreted in urine)” value [2, 7] of the same compound?
**A.** The value was 8.20 (27.21) %.

**Q.** What about the “Accumulation ratio (based on AUCτ)” value [2, 8] of the same compound?
**A.** The value was 3.75 (36.01).

**Q.** What about the “Fe0‐12h (fraction excreted in urine)” value [2, 8] of the same compound?
**A.** Its value is 8.44 (50.39) %.

**Q.** What about the “increase of AUC” value ([2]; MAD, 100 to 200 mg dose group) of the same compound?
**A.** Its value is “more than four‐folds”.

**Q.** What about the “dose dependence of plasma concentration” value ([2]; MAD, enteric coated tablet, after single and multiple doses) of the same compound?
**A.** Its value is “dose‐proportional manner”.

**Q.** What about the “time to steady‐state of plasma concentration” value ([2]; MAD, enteric coated tablet, first Helmert contrast with p > 0.05) of the same compound?
**A.** The value was 2 days.

**Q.** What about the Tmax ([2]; median T max after a single dose, MAD, single dose) of the same compound?
**A.** Its Tmax is 2.5 to 6 h.

**Q.** And the Tmax ([2]; median T max,ss, MAD, multiple doses)?
**A.** Its Tmax is 2 to 6 h.

**Q.** And the solubility (Solubility in water)?
**A.** The solubility was 19.6 mg/mL (≈ 59.6 mM).

**Q.** And the “number of metabolites identified” value [3]?
**A.** Its value is 21.

— paper PMC10339703 (Clinical and Translational Science, 2023)
